Activity calls are given as the source filed them. No cut-off for these calls is given here.
Legend:
SK-MEL3 = experiment: Antiproliferative activity against human SK-MEL3 cells assessed as cell growth inhibition incubated for 96 hrs by crystal violet staining; conditions: SK-MEL3, 96 h
SJRH30 = experiment: Antiproliferative activity against human Rh30 cells assessed as cell growth inhibition incubated for 96 hrs by MTS assay; assay type: functional, cell-based; conditions: SJRH30, 96 h
KM-H2 = experiment: Antiproliferative activity against human KM-H2 cells assessed as cell growth inhibition incubated for 96 hrs by MTS assay; assay type: functional, cell-based; conditions: KM-H2, 96 h
TMD8 = experiment: Antiproliferative activity against human TMD8 cells assessed as cell growth inhibition incubated for 96 hrs by MTS assay; assay type: functional, cell-based; conditions: TMD8, 96 h
NCI-H2009 = experiment: Antiproliferative activity against human NCI-H2009 cells assessed as cell growth inhibition incubated for 96 hrs by crystal violet staining; conditions: NCI-H2009, 96 h
HCT-15 = experiment: Antiproliferative activity against human HCT-15 cells assessed as cell growth inhibition incubated for 96 hrs by crystal violet staining; conditions: HCT-15, 96 h
[1] = target: Serine/threonine-protein kinase 38 (Homo sapiens, UniProt Q15208); experiment: Binding affinity to NDR1 (unknown origin) assessed as dissociation constant
Chain of Serine/threonine-protein kinase 38 (Q15208 whole entry): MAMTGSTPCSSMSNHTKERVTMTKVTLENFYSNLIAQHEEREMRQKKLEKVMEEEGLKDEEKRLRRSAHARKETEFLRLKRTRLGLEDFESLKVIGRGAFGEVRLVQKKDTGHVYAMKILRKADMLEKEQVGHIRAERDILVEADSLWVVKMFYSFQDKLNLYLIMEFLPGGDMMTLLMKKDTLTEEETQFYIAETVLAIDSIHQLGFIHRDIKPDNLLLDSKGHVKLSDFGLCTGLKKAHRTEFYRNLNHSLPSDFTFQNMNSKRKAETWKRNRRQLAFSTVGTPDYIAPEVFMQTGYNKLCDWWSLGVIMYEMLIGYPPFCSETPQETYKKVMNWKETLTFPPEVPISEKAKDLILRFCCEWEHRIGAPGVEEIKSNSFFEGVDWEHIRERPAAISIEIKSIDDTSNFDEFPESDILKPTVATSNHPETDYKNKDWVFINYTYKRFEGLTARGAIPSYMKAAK

HCC70 = experiment: Antiproliferative activity against human HCC70 cells assessed as cell growth inhibition incubated for 96 hrs by MTS assay; assay type: functional, cell-based; conditions: HCC70, 96 h
[2] = Antiproliferative activity against human NCI-H2110 cells assessed as cell growth inhibition incubated for 96 hrs by crystal violet staining; conditions: NCI-H2110, 96 h
HCT-116 = experiment: Antiproliferative activity against human HCT-116 cells assessed as cell growth inhibition incubated for 96 hrs by crystal violet staining; conditions: HCT-116, 96 h
JeKo-1 = experiment: Antiproliferative activity against human JeKo-1 cells assessed as cell growth inhibition incubated for 96 hrs by MTS assay; assay type: functional, cell-based; conditions: JeKo-1, 96 h
[3] = Half life in male Wistar rat plasma at 0.5 mg/kg, iv measured after 24 hrs by LC/-MS/MS analysis; assay type: ADME, organism-based
IGROV-1 = experiment: Antiproliferative activity against human IGROV-1 cells assessed as cell growth inhibition incubated for 96 hrs by crystal violet staining; conditions: IGROV-1, 96 h
A2780 = experiment: Antiproliferative activity against human A2780 cells assessed as cell growth inhibition incubated for 96 hrs by crystal violet staining; conditions: A2780, 96 h
NCI-H292 = experiment: Antiproliferative activity against human NCI-H292 cells assessed as cell growth inhibition incubated for 96 hrs by crystal violet staining; conditions: NCI-H292, 96 h
A2780cis = conditions: Homo sapiens, dose 2.5 mg/kg, route po, time 7.0 day
Calu-6 = experiment: Antiproliferative activity against human Calu-6 cells assessed as cell growth inhibition incubated for 96 hrs by crystal violet staining; conditions: Calu-6, 96 h
Malme-3M = experiment: Antiproliferative activity against human Malme-3M cells assessed as cell growth inhibition incubated for 96 hrs by crystal violet staining
[4] = Volume of distribution at steady state in male Wistar rat plasma at 0.5 mg/kg, iv measured after 24 hrs by LC/-MS/MS analysis; assay type: ADME, organism-based; conditions: read-out: Vdss
[5] = Synergistic antitumor activity against human MAXF 1384 cells xenografted female athymic NMRI mouse model assessed as MTD at 2 mg/kg,po administered twice daily intermittent for 2 days on/5 days off measured after 48 hrs treatment in the presence of paclitaxel relative to control; assay type: functional; conditions: time 9 day
MDA-MB-453 = experiment: Antiproliferative activity against human MDA-MB-453 cells assessed as cell growth inhibition incubated for 96 hrs by crystal violet staining; conditions: MDA-MB-453, 96 h
[6] = Cmax in male Wistar rat plasma at 0.5 mg/kg, po measured after 24 hrs by LC/-MS/MS analysis; assay type: ADME, organism-based
Summary of the method: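 Male Wistar rats given 0.5 mg/kg orally. Plasma collected from 8 min to 24 h, precipitated with ice-cold acetonitrile (1:5), and analysed by LC/MS-MS. Cmax and Tmax read directly from concentration–time profiles.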

Granta-519 = experiment: Antiproliferative activity against human Granta-519 cells assessed as cell growth inhibition incubated for 96 hrs by MTS assay; assay type: functional, cell-based; conditions: Granta-519, 96 h
SAOS-2 = experiment: Antiproliferative activity against human SAOS-2 cells assessed as cell growth inhibition incubated for 96 hrs by MTS assay; assay type: functional, cell-based; conditions: SAOS-2, 96 h
[7] = Antiproliferative activity against human JMSU-1 cells assessed as cell growth inhibition incubated for 96 hrs by MTS assay; assay type: functional, cell-based; conditions: JMSU-1, 96 h
SK-BR-3 = experiment: Antiproliferative activity against human SK-BR-3 cells assessed as cell growth inhibition incubated for 96 hrs by crystal violet staining; conditions: SK-BR-3, 96 h
CAL-33 = experiment: Antiproliferative activity against human CAL-33 cells assessed as cell growth inhibition incubated for 96 hrs by crystal violet staining; conditions: CAL-33, 96 h
[8] = Antiproliferative activity against human HeLa-MaTu-ADR cells assessed as cell growth inhibition incubated for 96 hrs by crystal violet staining
MIA PaCa-2 = experiment: Antiproliferative activity against human MIA PaCa-2 cells assessed as cell growth inhibition incubated for 96 hrs by crystal violet staining; conditions: MIA PaCa-2, 96 h
OVCAR-8 = experiment: Antiproliferative activity against human OVCAR-8 cells assessed as cell growth inhibition incubated for 96 hrs by crystal violet staining; conditions: OVCAR-8, 96 h
NCI-H460 = experiment: Antiproliferative activity against human NCI-H460 cells assessed as cell growth inhibition incubated for 96 hrs by crystal violet staining; conditions: NCI-H460, 96 h
[9] = Antiproliferative activity against human OUMS-23 cells assessed as cell growth inhibition incubated for 96 hrs by crystal violet staining; conditions: OUMS-23, 96 h
NCI-H1373 = experiment: Antiproliferative activity against human NCI-H1373 cells assessed as cell growth inhibition incubated for 96 hrs by crystal violet staining; conditions: NCI-H1373, 96 h
NCI-H1770 = experiment: Antiproliferative activity against human NCI-H1770 cells assessed as cell growth inhibition incubated for 96 hrs by crystal violet staining; conditions: NCI-H1770, 96 h
Rh41 = experiment: Antiproliferative activity against human Rh41 cells assessed as cell growth inhibition incubated for 96 hrs by MTS assay; assay type: functional, cell-based; conditions: Rh41, 96 h

Question: For `COc1cc(S(C)(=O)=O)ccc1Nc1nc2ccc(-c3ccc(NC(=O)[C@H](C)c4ccc(F)cc4)cc3)cn2n1` [BAY-1161909], which IC50 (SK-MEL3) is on record?
Answer: 53 nM

Question: And the IC50 (SJRH30)?
Answer: 450 nM

Question: What about the IC50 (KM-H2) of the same compound?
Answer: 220 nM

Question: And the IC50 (TMD8)?
Answer: 240 nM

Question: And the IC50 (NCI-H2009)?
Answer: 560 nM

Question: What about the IC50 (HCT-15) of the same compound?
Answer: 110 nM

Question: What about the Kd [1] of the same compound?
Answer: 40000 nM

Question: And the IC50 (HCC70)?
Answer: 87 nM

Question: And the IC50 [2]?
Answer: 280 nM

Question: What about the IC50 (HCT-116) of the same compound?
Answer: 56 nM

Question: And the IC50 (JeKo-1)?
Answer: 65 nM

Question: And the half-life [3]?
Answer: 14 h

Question: And the IC50 (IGROV-1)?
Answer: 240 nM

Question: What about the IC50 (A2780) of the same compound?
Answer: 69 nM

Question: And the IC50 (NCI-H292)?
Answer: 190 nM

Question: And the inhibition (A2780cis)?
Answer: Active

Question: What about the IC50 (Calu-6) of the same compound?
Answer: > 3000 nM

Question: And the IC50 (Malme-3M)?
Answer: 200 nM

Question: What about the Vd [4] of the same compound?
Answer: 2.4 L/kg

Question: What about the MED [5] of the same compound?
Answer: 80%

Question: And the IC50 (MDA-MB-453)?
Answer: > 3000 nM

Question: What about the Cmax [6] of the same compound?
Answer: 110 ng/mL

Question: And the IC50 (Granta-519)?
Answer: 240 nM

Question: What about the IC50 (SAOS-2) of the same compound?
Answer: 520 nM

Question: And the IC50 [7]?
Answer: 89 nM

Question: What about the IC50 (SK-BR-3) of the same compound?
Answer: > 3000 nM

Question: And the IC50 (CAL-33)?
Answer: 110 nM

Question: What about the IC50 [8] of the same compound?
Answer: 180 nM

Question: And the IC50 (MIA PaCa-2)?
Answer: 1000 nM

Question: What about the IC50 (OVCAR-8) of the same compound?
Answer: 190 nM

Question: And the IC50 (NCI-H460)?
Answer: 110 nM

Question: And the IC50 [9]?
Answer: > 3000 nM

Question: And the IC50 (NCI-H1373)?
Answer: 190 nM

Question: What about the IC50 (NCI-H1770) of the same compound?
Answer: 100 nM

Question: What about the IC50 (Rh41) of the same compound?
Answer: 150 nM

From ChEMBL document CHEMBL5678814, “Novel Mps1 Kinase Inhibitors with Potent Antitumor Activity” (Mol Cancer Ther, 2016)
